According to ChEMBL document CHEMBL4699431, “Design and synthesis of substituted (1-(benzyl)-1H-1,2,3-triazol-4-yl)(piperazin-1-yl)methanone conjugates: study on their apoptosis inducing ability and tubulin polymerization inhibition” (RSC Med Chem, 2020):

System: MCF7
Test: Cytotoxicity against human MCF-7 cells assessed as reduction in cell viability incubated for 48 hrs by MTT assay
Type: functional, cell-based
Conditions: MCF7, 48 h
How it was run: (§1)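 Cells plated at 3000-4500 per well and treated after 24 h. DMSO stocks (20 mM) were diluted in medium to final DMSO <0.1%, twofold series […], 48 h. MTT (0.5 mg/mL) was added for 4 h, formazan dissolved in DMSO, absorbance read at 570 nm.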

SMILES | IC50 [µM]
COC(=O)Nc1nc2cc(C(=O)c3cccs3)ccc2[nH]1 [NOCODAZOLE] | 1.76
O=C(c1cn(Cc2ccccc2)nn1)N1CCN(S(=O)(=O)c2ccc(Br)cc2)CC1 | > 30
CC(C)(C)c1ccc(S(=O)(=O)N2CCN(C(=O)c3cn(Cc4ccc(I)cc4)nn3)CC2)cc1 | 3.06
COc1ccc(S(=O)(=O)N2CCN(C(=O)c3cn(Cc4cccc(OC)c4)nn3)CC2)cc1 | > 30
CC(C)(C)c1ccc(S(=O)(=O)N2CCN(C(=O)c3cn(Cc4ccc(F)cc4)nn3)CC2)cc1 | > 30
O=C(c1cn(Cc2ccc(I)cc2)nn1)N1CCN(S(=O)(=O)c2ccc(Br)cc2)CC1 | 2.73
Cc1ccc(S(=O)(=O)N2CCN(C(=O)c3cn(Cc4ccc(I)cc4)nn3)CC2)cc1 | > 30
Cc1ccc(S(=O)(=O)N2CCN(C(=O)c3cn(Cc4ccccc4)nn3)CC2)cc1 | > 30
O=C(c1cn(Cc2ccc(F)cc2)nn1)N1CCN(S(=O)(=O)c2ccc(Cl)cc2)CC1 | > 30
O=C(c1cn(Cc2ccccc2)nn1)N1CCN(S(=O)(=O)c2ccccc2)CC1 | > 30
COc1ccc(S(=O)(=O)N2CCN(C(=O)c3cn(Cc4ccc(F)cc4)nn3)CC2)cc1 | > 30
Cc1ccc(S(=O)(=O)N2CCN(C(=O)c3cn(Cc4cccc(Oc5ccccc5)c4)nn3)CC2)cc1 | > 30
COc1ccc(S(=O)(=O)N2CCN(C(=O)c3cn(Cc4cccc(Oc5ccccc5)c4)nn3)CC2)cc1 | 2.2
O=C(c1cn(Cc2ccc(I)cc2)nn1)N1CCN(S(=O)(=O)c2ccccc2)CC1 | > 30
O=C(c1cn(Cc2ccccc2)nn1)N1CCN(S(=O)(=O)c2ccc(Cl)cc2)CC1 | > 30

System: BT-474
Test: Cytotoxicity against human BT-474 cells assessed as reduction in cell viability incubated for 48 hrs by MTT assay
Type: functional, cell-based
Conditions: BT-474, 48 h
How it was run: as §1

SMILES | IC50 [µM]
COC(=O)Nc1nc2cc(C(=O)c3cccs3)ccc2[nH]1 [NOCODAZOLE] | 0.87
O=C(c1cn(Cc2ccccc2)nn1)N1CCN(S(=O)(=O)c2ccc(Br)cc2)CC1 | > 30
CC(C)(C)c1ccc(S(=O)(=O)N2CCN(C(=O)c3cn(Cc4ccc(I)cc4)nn3)CC2)cc1 | 1.21
COc1ccc(S(=O)(=O)N2CCN(C(=O)c3cn(Cc4cccc(OC)c4)nn3)CC2)cc1 | > 30
CC(C)(C)c1ccc(S(=O)(=O)N2CCN(C(=O)c3cn(Cc4ccc(F)cc4)nn3)CC2)cc1 | > 30
O=C(c1cn(Cc2ccc(I)cc2)nn1)N1CCN(S(=O)(=O)c2ccc(Br)cc2)CC1 | 2.33
Cc1ccc(S(=O)(=O)N2CCN(C(=O)c3cn(Cc4ccc(I)cc4)nn3)CC2)cc1 | > 30
Cc1ccc(S(=O)(=O)N2CCN(C(=O)c3cn(Cc4ccccc4)nn3)CC2)cc1 | > 30
O=C(c1cn(Cc2ccc(F)cc2)nn1)N1CCN(S(=O)(=O)c2ccc(Cl)cc2)CC1 | > 30
O=C(c1cn(Cc2ccccc2)nn1)N1CCN(S(=O)(=O)c2ccccc2)CC1 | > 30
COc1ccc(S(=O)(=O)N2CCN(C(=O)c3cn(Cc4ccc(F)cc4)nn3)CC2)cc1 | > 30
Cc1ccc(S(=O)(=O)N2CCN(C(=O)c3cn(Cc4cccc(Oc5ccccc5)c4)nn3)CC2)cc1 | > 30
COc1ccc(S(=O)(=O)N2CCN(C(=O)c3cn(Cc4cccc(Oc5ccccc5)c4)nn3)CC2)cc1 | 5.13
O=C(c1cn(Cc2ccc(I)cc2)nn1)N1CCN(S(=O)(=O)c2ccccc2)CC1 | > 30
O=C(c1cn(Cc2ccccc2)nn1)N1CCN(S(=O)(=O)c2ccc(Cl)cc2)CC1 | > 30

System: NCI-H460
Test: Cytotoxicity against human NCI-H460 cells assessed as reduction in cell viability incubated for 48 hrs by MTT assay
Type: functional, cell-based
Conditions: NCI-H460, 48 h
How it was run: as §1

SMILES | IC50 [µM]
COC(=O)Nc1nc2cc(C(=O)c3cccs3)ccc2[nH]1 [NOCODAZOLE] | 2.29
O=C(c1cn(Cc2ccccc2)nn1)N1CCN(S(=O)(=O)c2ccc(Br)cc2)CC1 | > 30
CC(C)(C)c1ccc(S(=O)(=O)N2CCN(C(=O)c3cn(Cc4ccc(I)cc4)nn3)CC2)cc1 | 1.42
COc1ccc(S(=O)(=O)N2CCN(C(=O)c3cn(Cc4cccc(OC)c4)nn3)CC2)cc1 | > 30
CC(C)(C)c1ccc(S(=O)(=O)N2CCN(C(=O)c3cn(Cc4ccc(F)cc4)nn3)CC2)cc1 | > 30
O=C(c1cn(Cc2ccc(I)cc2)nn1)N1CCN(S(=O)(=O)c2ccc(Br)cc2)CC1 | 3.55
Cc1ccc(S(=O)(=O)N2CCN(C(=O)c3cn(Cc4ccc(I)cc4)nn3)CC2)cc1 | > 30
Cc1ccc(S(=O)(=O)N2CCN(C(=O)c3cn(Cc4ccccc4)nn3)CC2)cc1 | > 30
O=C(c1cn(Cc2ccc(F)cc2)nn1)N1CCN(S(=O)(=O)c2ccc(Cl)cc2)CC1 | > 30
O=C(c1cn(Cc2ccccc2)nn1)N1CCN(S(=O)(=O)c2ccccc2)CC1 | > 30
COc1ccc(S(=O)(=O)N2CCN(C(=O)c3cn(Cc4ccc(F)cc4)nn3)CC2)cc1 | > 30
Cc1ccc(S(=O)(=O)N2CCN(C(=O)c3cn(Cc4cccc(Oc5ccccc5)c4)nn3)CC2)cc1 | > 30
COc1ccc(S(=O)(=O)N2CCN(C(=O)c3cn(Cc4cccc(Oc5ccccc5)c4)nn3)CC2)cc1 | 8.2
O=C(c1cn(Cc2ccc(I)cc2)nn1)N1CCN(S(=O)(=O)c2ccccc2)CC1 | > 30
O=C(c1cn(Cc2ccccc2)nn1)N1CCN(S(=O)(=O)c2ccc(Cl)cc2)CC1 | > 30

System: HaCaT
Test: Cytotoxicity against human HaCaT cells assessed as reduction in cell viability incubated for 48 hrs by MTT assay
Type: functional, cell-based
Conditions: not given
How it was run: as §1

SMILES | IC50 [µM]
COC(=O)Nc1nc2cc(C(=O)c3cccs3)ccc2[nH]1 [NOCODAZOLE] | 1.19
O=C(c1cn(Cc2ccccc2)nn1)N1CCN(S(=O)(=O)c2ccc(Br)cc2)CC1 | > 30
CC(C)(C)c1ccc(S(=O)(=O)N2CCN(C(=O)c3cn(Cc4ccc(I)cc4)nn3)CC2)cc1 | 2.06
COc1ccc(S(=O)(=O)N2CCN(C(=O)c3cn(Cc4cccc(OC)c4)nn3)CC2)cc1 | > 30
CC(C)(C)c1ccc(S(=O)(=O)N2CCN(C(=O)c3cn(Cc4ccc(F)cc4)nn3)CC2)cc1 | > 30
O=C(c1cn(Cc2ccc(I)cc2)nn1)N1CCN(S(=O)(=O)c2ccc(Br)cc2)CC1 | 2.48
Cc1ccc(S(=O)(=O)N2CCN(C(=O)c3cn(Cc4ccc(I)cc4)nn3)CC2)cc1 | > 30
Cc1ccc(S(=O)(=O)N2CCN(C(=O)c3cn(Cc4ccccc4)nn3)CC2)cc1 | > 30
O=C(c1cn(Cc2ccc(F)cc2)nn1)N1CCN(S(=O)(=O)c2ccc(Cl)cc2)CC1 | > 30
O=C(c1cn(Cc2ccccc2)nn1)N1CCN(S(=O)(=O)c2ccccc2)CC1 | > 30
COc1ccc(S(=O)(=O)N2CCN(C(=O)c3cn(Cc4ccc(F)cc4)nn3)CC2)cc1 | > 30
Cc1ccc(S(=O)(=O)N2CCN(C(=O)c3cn(Cc4cccc(Oc5ccccc5)c4)nn3)CC2)cc1 | > 30
COc1ccc(S(=O)(=O)N2CCN(C(=O)c3cn(Cc4cccc(Oc5ccccc5)c4)nn3)CC2)cc1 | 2.59
O=C(c1cn(Cc2ccc(I)cc2)nn1)N1CCN(S(=O)(=O)c2ccccc2)CC1 | > 30
O=C(c1cn(Cc2ccccc2)nn1)N1CCN(S(=O)(=O)c2ccc(Cl)cc2)CC1 | > 30

System: HeLa
Test: Cytotoxicity against human HeLa cells assessed as reduction in cell viability incubated for 48 hrs by MTT assay
Type: functional, cell-based
Conditions: not given
How it was run: as §1

SMILES | IC50 [µM]
O=C(c1cn(Cc2ccccc2)nn1)N1CCN(S(=O)(=O)c2ccc(Br)cc2)CC1 | > 30
CC(C)(C)c1ccc(S(=O)(=O)N2CCN(C(=O)c3cn(Cc4ccc(I)cc4)nn3)CC2)cc1 | 3.58
COc1ccc(S(=O)(=O)N2CCN(C(=O)c3cn(Cc4cccc(OC)c4)nn3)CC2)cc1 | > 30
CC(C)(C)c1ccc(S(=O)(=O)N2CCN(C(=O)c3cn(Cc4ccc(F)cc4)nn3)CC2)cc1 | > 30
O=C(c1cn(Cc2ccc(I)cc2)nn1)N1CCN(S(=O)(=O)c2ccc(Br)cc2)CC1 | 6.52
Cc1ccc(S(=O)(=O)N2CCN(C(=O)c3cn(Cc4ccc(I)cc4)nn3)CC2)cc1 | > 30
Cc1ccc(S(=O)(=O)N2CCN(C(=O)c3cn(Cc4ccccc4)nn3)CC2)cc1 | > 30
O=C(c1cn(Cc2ccc(F)cc2)nn1)N1CCN(S(=O)(=O)c2ccc(Cl)cc2)CC1 | > 30
O=C(c1cn(Cc2ccccc2)nn1)N1CCN(S(=O)(=O)c2ccccc2)CC1 | > 30
COc1ccc(S(=O)(=O)N2CCN(C(=O)c3cn(Cc4ccc(F)cc4)nn3)CC2)cc1 | > 30
Cc1ccc(S(=O)(=O)N2CCN(C(=O)c3cn(Cc4cccc(Oc5ccccc5)c4)nn3)CC2)cc1 | > 30
COc1ccc(S(=O)(=O)N2CCN(C(=O)c3cn(Cc4cccc(Oc5ccccc5)c4)nn3)CC2)cc1 | 3.72
O=C(c1cn(Cc2ccc(I)cc2)nn1)N1CCN(S(=O)(=O)c2ccccc2)CC1 | > 30
O=C(c1cn(Cc2ccccc2)nn1)N1CCN(S(=O)(=O)c2ccc(Cl)cc2)CC1 | > 30
